Laboratory results: ChEMBL document CHEMBL3784946, “Antiviral Merosesquiterpenoids Produced by the Antarctic Fungus Aspergillus ochraceopetaliformis SCSIO 05702” (J Nat Prod, 2016)
Values after ≈ are worked out from the molar mass of the structure shown. Active and inactive are the calls of the source. The calls are words filed in the database; no cut-off is given here.

Legend:
[1] = system: HL-60; assay: Cytotoxicity against human HL60 cells assessed as reduction in cell viability after 72 hrs by CCK8 assay; type: functional, cell-based
In short: (§1)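 Cells grown in RPMI or DMEM with 10% FBS and 1% penicillin/streptomycin at 37 °C under 5% CO2. Seeded at 400–800 cells/well and exposed to graded compound concentrations or solvent control for 72 h. Viability read by CCK-8 absorbance at 450 nm, and IC50 derived from dose–response curves.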

[2] = Selectivity index, ratio of CC50 for MDCK cells to IC50 for Influenza A virus H3N2 infected in MDCK cells; type: functional
In short: (§2)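 SI calculated as CC50 divided by IC50, both from the CPE-inhibition assay on MDCK cells. The underlying values are means of three independent experiments.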

[3] = system: U-937; assay: (§3) Cytotoxicity against human U937 cells assessed as reduction in cell viability after 72 hrs by CCK8 assay; type: functional, cell-based; in short: as §1
[4] = system: Staphylococcus aureus; assay: Antibacterial activity against Staphylococcus aureus assessed as growth inhibition at 0.01 to 100 ug/ml after 24 hrs by agar dilution method; type: functional, organism-based
In short: (§4)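 Bacteria grown on LB agar plates at 37 °C. Samples were dissolved in DMSO and serially diluted 2-fold from 100 to 0.01 μg/mL. 5 μL of each dilution was loaded onto a 5 mm paper disk placed on the plate. After 24 h, inhibition zone diameters (mm) were recorded. MIC was the lowest concentration with no visible growth. Ciprofloxacin lactate served as positive control.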

[5] = system: HT-29; assay: Cytotoxicity against human HT-29 cells assessed as reduction in cell viability after 72 hrs by CCK8 assay; type: functional, cell-based; in short: as §1
[6] = system: A549; assay: Cytotoxicity against human A549 cells assessed as reduction in cell viability after 72 hrs by CCK8 assay; type: functional, cell-based; in short: as §1
[7] = system: Mycobacterium tuberculosis; assay: Antitubercular activity against Mycobacterium tuberculosis H37Ra assessed as growth inhibition at 100 ug/ml after 7 days by Alamar blue assay; type: functional, organism-based
In short: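 M. tuberculosis H37Ra exposed 7 days to material at 100 μg/mL (from 10 mg/mL DMSO stock; 1% v/v DMSO). Growth measured by Alamar Blue fluorescence, with inhibition expressed relative to bacteria-only controls.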

[8] = system: Influenza A virus; assay: Antiviral activity against Influenza A virus H1N1 infected in MDCK cells assessed as inhibition of virus-induced cytopathic effect after 48 hrs by crystal violet staining-based microplate reader analysis; type: functional, organism-based
In short: (§5)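 Confluent MDCK monolayers infected with influenza virus for 1 h at 37 °C. Virus was removed, and cells were kept in RPMI 1640 with 4 μg/mL trypsin plus graded compound concentrations for 48 h at 37 °C. Cells were then fixed in 4% formaldehyde and stained with 0.1% crystal violet, with absorbance read at 570 nm. IC50 is the concentration giving 50% […] at 48 h. Values are means of three independent experiments.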

[9] = Cytotoxicity against MDCK cells after 48 hrs by crystal violet staining-based microplate reader analysis; type: cell-based, Canis lupus familiaris; conditions: dog
In short: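 CC50 taken from the CPE-inhibition assay format on MDCK cells, with crystal violet read-out. Values are means ± SD of three independent experiments.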

[10] = system: Influenza A virus H3N2; assay: Antiviral activity against Influenza A virus H3N2 infected in MDCK cells assessed as inhibition of virus-induced cytopathic effect after 48 hrs by crystal violet staining-based microplate reader analysis; type: functional, organism-based; in short: as §5
[11] = system: Escherichia coli; assay: Antibacterial activity against Escherichia coli assessed as growth inhibition at 0.01 to 100 ug/ml after 24 hrs by agar dilution method; type: functional, organism-based; in short: as §4
[12] = system: HeLa; assay: Cytotoxicity against human HeLa cells assessed as reduction in cell viability after 72 hrs by CCK8 assay; type: functional, cell-based; in short: as §1
[13] = Selectivity index, ratio of CC50 for MDCK cells to IC50 for Influenza A virus H1N1 infected in MDCK cells; type: functional; in short: as §2
[14] = system: Mycobacterium tuberculosis; assay: Antitubercular activity against Mycobacterium tuberculosis H37Ra after 7 days by Alamar blue assay; type: functional; conditions: 168 h
In short: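 M. tuberculosis H37Ra exposed 7 days to 2-fold dilution series from 100 μg/mL downward (10 mg/mL DMSO stock; 1% v/v DMSO at top). Growth measured by Alamar Blue fluorescence.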

[15] = as §3; type: functional, cell-based; conditions: U-937, 72 h; in short: as §1
[16] = system: Staphylococcus aureus; assay: Antibacterial activity against Staphylococcus aureus after 24 hrs by agar dilution method; type: functional

| Compound | Activity [1] | Ratio CC50/IC50 [2] | Activity [3] | growth inhibition (GI) [4] | Activity [5] | Activity [6] | growth inhibition (GI) [7] | IC50 [8] | CC50 at 48 h [9] | IC50 [10] | growth inhibition (GI) [11] | Activity [12] | Ratio CC50/IC50 [13] | MIC90 [14] | IC50 [15] | IC50 ([5]; HT-29, 72 h) | MIC [16] |
| --- | --- | --- | --- | --- | --- | --- | --- | --- | --- | --- | --- | --- | --- | --- | --- | --- | --- |
| CO[C@H]1c2c(c(C)c(C)oc2=O)O[C@@]2(C)[C@H]1[C@@H](C)[C@]1(O)CC(=O)C(C)(C)C(=O)[C@@]1(O)[C@H]2O | inactive | 1.71 | inactive | inactive | inactive | inactive | inactive | > 20000 nM | 20900 nM | 12200 nM | inactive | inactive | – | – | – | – | – |
| CC[C@H]1O[C@@H]2O[C@H](/C=C/C=C/C=C/c3oc(=O)cc(OC)c3C)[C@H](O)[C@]2(C)[C@@]1(C)O | inactive | 0.29 | inactive | inactive | inactive | inactive | inactive | 540 nM | 240 nM | 840 nM | inactive | inactive | 0.44 | – | – | – | – |
| Cc1oc(=O)c2c(c1C)O[C@@]1(C)[C@@H]([C@@H](C)[C@]3(O)CC(=O)C(C)(C)C(=O)[C@@]3(O)[C@H]1O)[C@H]2O | inactive | – | inactive | inactive | inactive | inactive | inactive | – | – | – | inactive | inactive | – | – | – | – | – |
| Cc1oc(=O)c2c(c1C)O[C@@]1(C)C(=C2)[C@@H](C)[C@]2(O)CC(=O)C(C)(C)C(=O)[C@@]2(O)[C@H]1O | inactive | – | inactive | inactive | inactive | inactive | inactive | – | – | – | inactive | inactive | – | – | – | – | – |
| CC[C@H]1O[C@@H]2O[C@H](/C=C/C=C\C=C\c3oc(=O)cc(OC)c3C)[C@H](O)[C@]2(C)[C@@]1(C)O | inactive | 0.81 | inactive | inactive | inactive | inactive | inactive | 230 nM | 540 nM | 660 nM | inactive | inactive | 2.35 | – | – | – | – |
| NNC(=O)c1ccncc1 [ISONIAZID] | – | – | – | – | – | – | – | – | – | – | – | – | – | 2.04 µM (≈ 0.28 µg/mL) | – | – | – |
| Cc1oc(=O)c2c(c1C)O[C@@]1(C)[C@H](C2)[C@@H](C)[C@]2(O)CC(=O)C(C)(C)C(=O)[C@@]2(O)[C@H]1O | inactive | – | inactive | inactive | inactive | inactive | inactive | – | – | – | inactive | inactive | – | – | – | – | – |
| CC(=O)O[C@H]1C(=O)[C@@]2(C)[C@H]([C@H](OC(=O)c3ccccc3)[C@]3(O)C[C@H](OC(=O)[C@H](O)[C@@H](NC(=O)c4ccccc4)c4ccccc4)C(C)=C1C3(C)C)[C@]1(OC(C)=O)CO[C@@H]1C[C@@H]2O [PACLITAXEL] | – | – | – | – | – | – | – | – | – | – | – | – | – | – | 1.66 nM | 3.04 nM | – |
| CC(O)C(=O)O.O=C(O)c1cn(C2CC2)c2cc(N3CCNCC3)c(F)cc2c1=O [CIPROFLOXACIN LACTATE] | – | – | – | – | – | – | – | – | – | – | – | – | – | – | – | – | 1.25 µg/mL |
| CCOC(=O)C1=C[C@@H](OC(CC)CC)[C@H](NC(C)=O)[C@@H](N)C1 [OSELTAMIVIR] | – | – | – | – | – | – | – | 16.9 nM | – | 18.5 nM | – | – | – | – | – | – | – |
| CC[C@H]1O[C@@H]2O[C@@H]3[C@H](O)[C@@H](/C=C/C=C/c4oc(=O)cc(OC)c4C)O[C@@H]3[C@]2(C)[C@@]1(C)O | inactive | – | inactive | inactive | inactive | inactive | inactive | – | – | – | inactive | inactive | – | – | – | – | – |
| Cc1oc(=O)c2c(c1C)O[C@]1(C)[C@H](O)C[C@@]3(O)C(C)(C)C(=O)CC[C@]3(C)[C@H]1C2 | inactive | – | inactive | inactive | inactive | inactive | inactive | – | – | – | inactive | inactive | – | – | – | – | – |
